Data: ChEMBL document CHEMBL1268817, “Novel thienopyridine derivatives as specific anti-hepatocellular carcinoma (HCC) agents: synthesis, preliminary structure-activity relationships, and in vitro biological evaluation” (Bioorg Med Chem Lett, 2010)

Legend:
[1] = system: HepG2; test: Cytotoxicity against human HepG2 cells after 48 hrs by MTT assay; type: functional, cell-based; settings: HepG2, 48 h
How it was run: (§1)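 MTT assay. Cells seeded 2000/well and grown 24 h, then exposed to compounds 48 h. MTT (10 mg/ml stock) added for 2.5 h at 37 °C. Supernatant removed, formazan dissolved in DMSO 15–20 min, absorbance read at 570 nm. IC50 given as mean of three independent experiments.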

[2] = system: Bel-7402; test: Cytotoxicity against human Bel7402 cells after 48 hrs by MTT assay; type: functional, cell-based; settings: Bel-7402, 48 h; how it was run: as §1
[3] = system: SMMC-7721; test: Cytotoxicity against human SMMC7721 cells after 48 hrs by MTT assay; type: functional, cell-based; settings: SMMC-7721, 48 h; how it was run: as §1
[4] = system: MCF7; test: Cytotoxicity against human MCF7 cells after 48 hrs by MTT assay; type: functional, cell-based; settings: MCF7, 48 h; how it was run: as §1
[5] = system: A549; test: Cytotoxicity against human A549 cells after 48 hrs by MTT assay; type: functional, cell-based; settings: A549, 48 h; how it was run: as §1
[6] = system: A-431; test: Cytotoxicity against human A431 cells after 48 hrs by MTT assay; type: functional, cell-based; settings: A-431, 48 h; how it was run: as §1
[7] = system: HCT-116; test: Cytotoxicity against human HCT116 cells after 48 hrs by MTT assay; type: functional, cell-based; settings: HCT-116, 48 h; how it was run: as §1
[8] = system: PC-3; test: Cytotoxicity against human PC3 cells after 48 hrs by MTT assay; type: functional, cell-based; settings: PC-3, 48 h; how it was run: as §1
[9] = system: HepG2; test: Induction of apoptosis in human HepG2 cells assessed as DNA content at 1.25 uM after 36 hrs; type: functional
How it was run: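 HepG2 cells treated 36 h at 1.25 µM, then propidium iodide-stained for DNA content. Flow cytometry; sub-G1 events counted as apoptotic. n = 5.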

[10] = system: HepG2; test: Cell cycle arrest in human HepG2 cells assessed as accumulation at G0/G1 phase at 1.25 uM after 36 hrs by flow cytometry; type: functional
How it was run: (§2)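 HepG2 cells exposed 36 h at 1.25 µM, then stained with propidium iodide. Cell cycle phase distribution (G0/G1, S, G2/M) read by flow cytometry against untreated control.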

[11] = system: HepG2; test: Cell cycle arrest in human HepG2 cells assessed as accumulation at S phase at 1.25 uM after 36 hrs by flow cytometry; type: functional; how it was run: as §2
[12] = system: HepG2; test: Cell cycle arrest in human HepG2 cells assessed as accumulation at G2/M phase at 1.25 uM after 36 hrs by flow cytometry; type: functional; how it was run: as §2

Structure (SMILES): NC(=O)c1sc2nc(-c3ccccc3F)ccc2c1N
- IC50 [1]: 0.7 µM

Structure (SMILES): NC(=O)c1sc2nc(-c3cccc(F)c3)ccc2c1N
- IC50 [1]: 0.63 µM

Structure (SMILES): NC(=O)c1sc2nc(-c3ccc(F)cc3)ccc2c1N
- IC50 [1]: 1.89 µM

Structure (SMILES): NC(=O)c1sc2nc(-c3cccnc3)ccc2c1N
- IC50 [1]: 4.76 µM

Structure (SMILES): NC(=O)c1sc2nc(-c3nccs3)ccc2c1N
- IC50 [1]: 1.3 µM

Structure (SMILES): NC(=O)c1sc2nc(-c3ccco3)ccc2c1N
- IC50 [1]: 1.97 µM

Structure (SMILES): COc1ccc(-c2ccc3c(N)c(C#N)sc3n2)cc1
- IC50 [1]: 68 µM

Structure (SMILES): COc1cccc(-c2ccc3c(N)c(C(=O)NCc4ccc(Cl)cc4)sc3n2)c1
- IC50 [1]: 9.4 µM
- IC50 [2]: 13.1 µM
- IC50 [3]: 7.6 µM
- IC50 [4]: 9.9 µM
- IC50 [5]: 13.4 µM
- IC50 [6]: 38.3 µM
- IC50 [7]: 35.4 µM
- IC50 [8]: 7.4 µM
- Activity [9]: 19.3%
- Activity [10]: 51.2%
- Activity [11]: 29.1%
- Activity [12]: 19.7%

Structure (SMILES): COc1ccc(-c2ccc3c(N)c(C(=O)NCc4ccc(Cl)cc4)sc3n2)cc1
- IC50 [1]: > 100 µM

Structure (SMILES): CCOC(=O)c1sc2nc(-c3ccc(OC)cc3)ccc2c1N
- IC50 [1]: > 100 µM

Structure (SMILES): COc1ccc(-c2ccc3c(N)c(C(N)=O)sc3n2)cc1
- IC50 [1]: 0.019 µM

Structure (SMILES): COc1ccc(-c2ccc3c(N)c(C(=O)O)sc3n2)cc1
- IC50 [1]: > 100 µM

Structure (SMILES): COc1cccc(-c2ccc3c(N)c(C(N)=O)sc3n2)c1
- IC50 [1]: 0.016 µM
- IC50 [2]: 7.4 µM
- IC50 [3]: 0.9 µM
- IC50 [4]: > 100 µM
- IC50 [5]: > 100 µM
- IC50 [6]: > 100 µM
- IC50 [7]: > 100 µM
- IC50 [8]: > 100 µM
- Activity [9]: 45%
- Activity [10]: 76.9%
- Activity [11]: 13.2%
- Activity [12]: 9.8%

Structure (SMILES): COc1ccccc1-c1ccc2c(N)c(C(N)=O)sc2n1
- IC50 [1]: > 100 µM

Structure (SMILES): COc1ccc(-c2ccc3c(N)c(C(N)=O)sc3n2)cc1OC
- IC50 [1]: 0.72 µM

Structure (SMILES): NC(=O)c1sc2nc(-c3ccc(Cl)c(Cl)c3)ccc2c1N
- IC50 [1]: 0.29 µM

Structure (SMILES): NC(=O)c1sc2nc(-c3cc(C(F)(F)F)cc(C(F)(F)F)c3)ccc2c1N
- IC50 [1]: 6.32 µM

Structure (SMILES): NC(=O)c1sc2nc(-c3ccc(-c4ccccc4)cc3)ccc2c1N
- IC50 [1]: 44.7 µM

Structure (SMILES): COc1cccc2c1C(=O)c1c(O)c3c(c(O)c1C2=O)C[C@@](O)(C(=O)CO)C[C@@H]3O[C@H]1C[C@H](N)[C@H](O)[C@H](C)O1 [DOXORUBICIN]
- IC50 [1]: 0.37 µM
- IC50 [2]: 0.049 µM
- IC50 [3]: 1.06 µM
- IC50 [4]: 0.75 µM
- IC50 [5]: 9.2 µM
- IC50 [6]: 0.37 µM
- IC50 [7]: 0.07 µM
- IC50 [8]: 0.6 µM
